Reference: ChEMBL document CHEMBL1123095, “Synthesis and biological activity of 6-azacadeguomycin and certain 3,4,6-trisubstituted pyrazolo[3,4-d]pyrimidine ribonucleosides” (1985)
Activity calls are given as the source filed them. No cut-off for these calls is given here.

Assays:
P388 [1] = test: Percent inhibition against P388 cell growth at concentration 10e-4 was reported; format: functional, Mus musculus
Method in brief: (§1)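 L1210 murine leukemia or P388 lymphoid neoplasm cells in RPMI 1640 with 10% fetal bovine serum and 20 mM Hepes, adjusted to 1 × 10⁵ cells/mL. Compounds dissolved in medium, filter-sterilized, tested in duplicate at log concentrations 1×10⁻⁷ to 1×10⁻⁴ M. After 48 h at 37 °C, Coulter cell counts; growth as percent of untreated control; ID₅₀ is the concentration giving 50% growth inhibition.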

Vero [2] = test: In vitro antiviral activity against Parainfluenza type 3 was evaluated.; format: functional; settings: Chlorocebus sabaeus, read-out: ED50 (the source's name)
Vero [3] = test: In vitro antiviral activity against measles virus was evaluated.; format: functional; settings: Chlorocebus sabaeus, read-out: ED50 (the source's name)
Vero [4] = test: In vitro antiviral activity against vaccinia virus was evaluated.; format: functional; settings: Chlorocebus sabaeus, read-out: ED50 (the source's name)
L1210 [5] = test: Percent inhibition against L1210 cell growth at concentration 10e-4 was reported; format: functional, Mus musculus; method in brief: as §1
Vero [6] = test: In vitro antiviral activity against herpes simplex virus type 2 virus was evaluated.; format: functional; settings: Chlorocebus sabaeus, read-out: ED50 (the source's name)
Vero [7] = test: Toxicity level was reported; None.; format: functional, cell-based; settings: Chlorocebus sabaeus
Vero [8] = test: Toxicity level was reported.; format: functional, Chlorocebus sabaeus
P388 [9] = test: In vitro inhibitory dose against P388 cells was evaluated; Inactive at 10e-4 concentration; format: functional, cell-based; settings: Mus musculus
Method in brief: (§2)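 Murine leukemia L1210 or lymphoid neoplasm P388 cells were grown in RPMI 1640 with 10% fetal bovine serum and 20 mM Hepes. Cells at 1 × 10⁵ cells/mL received filter-sterilized compound dissolved in growth medium, in duplicate at log concentrations from 1×10⁻⁷ to 1×10⁻⁴ M. After 48 h at 37 °C, cells were counted on a Coulter counter. Growth was expressed as percent of untreated control, and ID₅₀ was taken as the concentration giving 50% growth inhibition.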

L1210 [10] = test: In vitro inhibitory dose against L1210 leukemia cells was evaluated; Inactive at 10e-4 concentration; format: functional, cell-based; settings: Mus musculus; method in brief: as §2
Vero [11] = test: Toxicity level was reported; none; format: functional, cell-based; settings: Chlorocebus sabaeus
L1210 [12] = test: In vitro inhibitory dose against L1210 leukemia cells was evaluated; Inactive at 10^-4M; format: functional, cell-based; settings: Mus musculus; method in brief: as §1
P388 [13] = test: In vitro inhibitory dose against P388 cells was evaluated; Inactive at 10^-4M; format: functional, cell-based; settings: Mus musculus; method in brief: as §1
L1210 [14] = test: In vitro inhibitory dose against L1210 leukemia cells was evaluated.; format: functional; settings: Mus musculus, read-out: ID50 (the source's name); method in brief: as §2
P388 [15] = test: In vitro inhibitory dose against P388 cells was evaluated.; format: functional; settings: Mus musculus, read-out: ID50 (the source's name); method in brief: as §2
L1210 [16] = test: Percent inhibition against L1210 cell growth at concentration 10e-4 was reported.; format: functional, Mus musculus; method in brief: as §2
P388 [17] = test: Percent inhibition against P388 cell growth at concentration 10e-4 was reported; Inative at 10^-4M; format: functional, cell-based; settings: Mus musculus; method in brief: as §2

SMILES | EC50 (Vero [2]) | EC50 (Vero [3]) | EC50 (Vero [4]) | EC50 (Vero [6]) | Toxic level (Vero [7]) | Toxic level (Vero [8]) | other results
NC(=O)c1nn(C2O[C@H](CO)[C@@H](O)[C@H]2O)c2nc(N)[nH]c(=O)c12 (some centres undefined) | > 500 µM | > 500 µM | > 500 µM | > 500 µM | None | – | Inhibition (P388 [1]): 22%; Inhibition (L1210 [5]): 30%
C[S+]([O-])c1nc(O)c2c(Br)[nH]nc2n1 (centres undefined) | > 5000 µM | > 5000 µM | 260 µM | 1200 µM | – | >0.5 mM | –
NC(=O)c1[nH]nc2nc(S)nc(O)c12 | 390 µM | > 500 µM | – | 180 µM | None | – | –
CSc1nc(O)c2c(C(N)=O)[nH]nc2n1 | > 500 µM | > 500 µM | 330 µM | 85 µM | – | >0.5 mM | –
Nc1nc2c(cnn2C2O[C@H](CO)[C@@H](O)[C@H]2O)c(=O)[nH]1 (some centres undefined) | > 5000 µM | – | 1000 µM | 1600 µM | – | – | ID50 (P388 [9]): inactive; ID50 (L1210 [10]): inactive; Toxic level (Vero [11]): inactive
Nc1nc2c(c(C(=O)O)nn2C2O[C@H](CO)[C@@H](O)[C@H]2O)c(=O)[nH]1 (some centres undefined) | > 5000 µM | > 5000 µM | > 5000 µM | > 5000 µM | None | – | ID50 (L1210 [12]): inactive; ID50 (P388 [13]): inactive
NC(=O)c1c[se]c([C@@H]2O[C@H](CO)[C@@H](O)[C@H]2O)n1 | 3.2 µM | 3.2 µM | 9.8 µM | 14 µM | – | – | Toxic level (Vero [11]): inactive
N#Cc1nn(C2O[C@H](CO)[C@@H](O)[C@H]2O)c2nc(N)[nH]c(=O)c12 (some centres undefined) | 220 µM | 54 µM | 140 µM | 100 µM | None | – | IC50 (L1210 [14]): 22 µM; IC50 (P388 [15]): 21 µM
COc1nc2c(c(Br)nn2C2O[C@H](CO)[C@@H](O)[C@H]2O)c(=O)[nH]1 (some centres undefined) | > 2500 µM | > 2500 µM | 3500 µM | 1600 µM | – | 2.5 mM | –
NC(=S)c1nn(C2O[C@H](CO)[C@@H](O)[C@H]2O)c2nc(N)[nH]c(=O)c12 (some centres undefined) | 590 µM | 65 µM | – | > 5000 µM | None | – | Inhibition (L1210 [16]): 43%; ID50 (P388 [17]): inactive
Oc1[nH]c(Br)nc2nncc1-2 | > 5000 µM | > 5000 µM | 430 µM | 1600 µM | – | 1.6 mM | –
NC(=O)c1ncn([C@@H]2O[C@H](CO)[C@@H](O)[C@H]2O)n1 [RIBAVIRIN] | 160 µM | 33 µM | 85 µM | 190 µM | – | – | Toxic level (Vero [11]): Non-toxic
Nc1nc2c(c(Br)nn2C2O[C@H](CO)[C@@H](O)[C@H]2O)c(=O)[nH]1 (some centres undefined) | > 5000 µM | 20 µM | 76 µM | 180 µM | – | 1.6 mM | IC50 (L1210 [14]): 36 µM; IC50 (P388 [15]): 36 µM
Oc1[nH]c(Br)nc2nnc(Br)c1-2 | > 5000 µM | > 5000 µM | 240 µM | > 500 µM | – | >0.05 mM | –
